Experimental data from ChEMBL document CHEMBL1145606, “Discovery of amino-acetonitrile derivatives, a new class of synthetic anthelmintic compounds” (2008).

Legend:
Type in all cases: functional
Haemonchus contortus [1] = experiment: Anthelmintic activity against benzimidazole-resistant Haemonchus contortus isolate by larva development assay
In short: (§1)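 Larval development assay: test compounds were embedded in an agar-based nutritive medium that supports development from eggs to third-stage larvae (L3). Plates were incubated for 6 days at 28 °C and 80% relative humidity, and egg hatching and larval development were recorded. Values are means of three experiments.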

Haemonchus contortus [2] = experiment: Anthelmintic activity against Haemonchus contortus infected in gerbils assessed as reduction in worm count at 10 mg/kg, po; design: scale not given: the % may be the effect or the level left
In short: (§2)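 Gerbils (Meriones unguiculatus) were artificially infected with H. contortus larvae 6 days, or T. colubriformis larvae 5 days, before treatment. They were then dosed orally or subcutaneously, and controls received a placebo formulation. Three days post-treatment the animals were sacrificed and dissected for worm recovery.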

[3] = system: Trichostrongylus colubriformis; experiment: Anthelmintic activity against Trichostrongylus colubriformis infected in gerbils assessed as reduction in worm count at 10 mg/kg, po; design: scale not given: the % may be the effect or the level left; in short: as §2
[4] = system: Trichostrongylus colubriformis; experiment: Anthelmintic activity against levamisole-resistant Trichostrongylus colubriformis isolate by larva development assay; in short: as §1
Haemonchus contortus [5] = experiment: Anthelmintic activity against Haemonchus contortus infected in gerbils assessed as reduction in worm count at 3.2 mg/kg, po; design: scale not given: the % may be the effect or the level left; in short: as §2
[6] = system: Trichostrongylus colubriformis; experiment: Anthelmintic activity against Trichostrongylus colubriformis infected in gerbils assessed as reduction in worm count at 3.2 mg/kg, po; design: scale not given: the % may be the effect or the level left; in short: as §2
[7] = system: Trichostrongylus colubriformis; experiment: Anthelmintic activity against Trichostrongylus colubriformis infected in gerbils assessed as reduction in worm count at 1 mg/kg, po; design: scale not given: the % may be the effect or the level left; in short: as §2
[8] = system: Trichostrongylus colubriformis; experiment: Anthelmintic activity against Trichostrongylus colubriformis infected in gerbils assessed as reduction in worm count at 1 mg/kg, sc; design: scale not given: the % may be the effect or the level left; conditions: route subcutaneous; in short: as §2
Haemonchus contortus [9] = experiment: Anthelmintic activity against Haemonchus contortus infected in gerbils assessed as reduction in worm count at 1 mg/kg, sc; design: scale not given: the % may be the effect or the level left; conditions: route subcutaneous; in short: as §2
Haemonchus contortus [10] = experiment: Anthelmintic activity against Haemonchus contortus infected in gerbils assessed as reduction in worm count at 1 mg/kg, po; design: scale not given: the % may be the effect or the level left; in short: as §2

Row | SMILES | EC100 (Haemonchus contortus [1]) [ppm] | EC100 [4] [ppm] | further results
1 | CC(C#N)(COc1ccccc1C(F)(F)F)NC(=O)c1ccc(SC(F)(F)F)cc1 (stereo not given) | 0.032 | 0.032 | Activity (Haemonchus contortus [2]): 77%; Activity [3]: 99%
2 | CC(C#N)(COc1ccc(F)cc1Cl)NC(=O)c1ccc(OC(F)(F)F)cc1 (stereo not given) | 0.032 | 0.032 | Activity (Haemonchus contortus [5]): 98%; Activity [6]: 77%
3 | CC(C#N)(COc1c(F)cc(F)cc1F)NC(=O)c1ccc(OC(F)(F)F)cc1 (stereo not given) | >10 | >10 | 
4 | CC(C#N)(COc1cc(C#N)ccc1C(F)(F)F)NC(=O)c1ccc(OC(F)(F)F)cc1 (stereo not given) | 0.01 | 0.032 | Activity [7]: 85%; Activity [8]: 75%; Activity (Haemonchus contortus [9]): 97%; Activity (Haemonchus contortus [10]): 95%
5 | CC(C#N)(COc1cc(F)c(F)cc1C(F)(F)F)NC(=O)c1ccc(OC(F)(F)F)cc1 (single isomer, unassigned; (-)) | 0.0032 | 0.01 | 
6 | CC(C#N)(COc1ccccc1Cl)NC(=O)c1ccc(F)cc1 (stereo not given) | 3.2 | 1 | 
7 | c1ccc2[nH]c(-c3cscn3)nc2c1 [THIABENDAZOLE] | 10 | 1 | 
8 | CC(C#N)(COc1ccccc1Cl)NC(=O)c1ccc(OC(F)(F)F)cc1 (stereo not given) | 0.032 | 0.032 | 
9 | CC(C#N)(COc1ccccc1Cl)NC(=O)c1cccc(OC(F)(F)F)c1 (stereo not given) | >10 | 10 | 
10 | c1ccc([C@H]2CN3CCSC3=N2)cc1 [LEVAMISOLE] | 0.32 | 10 | 
11 | C[C@](C#N)(COc1cc(C#N)ccc1C(F)(F)F)NC(=O)c1ccc(SC(F)(F)F)cc1 [MONEPANTEL] | 0.0032 | 0.01 | 
12 | CC(C#N)(COc1ccccc1Cl)NC(=O)c1ccc(Cl)cc1 (stereo not given) | 0.32 | 0.32 | 
13 | CC(C#N)(COc1cc(C#N)ccc1C(F)(F)F)NC(=O)c1ccc(SC(F)(F)F)cc1 (stereo not given) | 0.01 | 0.032 | Activity [7]: 100%; Activity [8]: 84%; Activity (Haemonchus contortus [9]): 99%; Activity (Haemonchus contortus [10]): 100%
14 | CC(C#N)(COc1ccccc1F)NC(=O)c1ccc(C(F)(F)F)cc1 (stereo not given) | 1 | 1 | 
15 | CC(C#N)(COc1ccccc1C(F)(F)F)NC(=O)c1ccc(OC(F)(F)F)cc1 (stereo not given) | 0.01 | 0.01 | Activity (Haemonchus contortus [2]): 98%; Activity [3]: 97%
16 | CC(C#N)(COc1cc(F)ccc1Br)NC(=O)c1ccc(OC(F)(F)F)cc1 (stereo not given) | 0.01 | 0.1 | Activity (Haemonchus contortus [5]): 90%; Activity [6]: 99%
17 | Cc1ccc(C(=O)NC(C)(C#N)COc2ccccc2Cl)cc1 (stereo not given) | >10 | >10 | 
18 | CC(C#N)(COc1cc(F)c(F)cc1Br)NC(=O)c1ccc(OC(F)(F)F)cc1 (stereo not given) | 0.01 | 0.032 | Activity (Haemonchus contortus [5]): 100%; Activity [6]: 97%
19 | CC(C#N)(COc1ccccc1C(F)(F)F)NC(=O)c1ccccc1 (stereo not given) | 10 | >10 | 
20 | CC(C#N)(COc1ccc(C#N)cc1C(F)(F)F)NC(=O)c1ccc(SC(F)(F)F)cc1 (stereo not given) | 0.032 | 0.032 | Activity [7]: 98%; Activity [8]: 86%; Activity (Haemonchus contortus [9]): 92%; Activity (Haemonchus contortus [10]): 90%
21 | CC(C#N)(COc1c(Cl)cccc1Cl)NC(=O)c1ccc(C(F)(F)F)cc1 (stereo not given) | >10 | >10 | 

Row | SMILES | EC100 (Haemonchus contortus [1]) [ppm] | EC100 [4] [ppm] | further results
22 | CC(C#N)(COc1cc(F)c(F)cc1C(F)(F)F)NC(=O)c1ccc(SC(F)(F)F)cc1 (stereo not given) | 0.032 | 0.032 | Activity [7]: 98%; Activity [8]: 90%; Activity (Haemonchus contortus [9]): 73%; Activity (Haemonchus contortus [10]): 84%
23 | CC(C#N)(COc1ccccc1C(F)(F)F)NC(=O)c1ccc(-c2ccccc2)cc1 (stereo not given) | >10 | >10 | 
24 | CC(C#N)(COc1cccc(Cl)c1Cl)NC(=O)c1ccc(C(F)(F)F)cc1 (stereo not given) | 0.1 | 0.1 | Activity (Haemonchus contortus [2]): 84%; Activity [3]: 67%
25 | CC(C#N)(COc1ccc(C#N)cc1C(F)(F)F)NC(=O)c1ccc(OC(F)(F)F)cc1 (stereo not given) | 0.032 | 0.1 | Activity [7]: 98%; Activity [8]: 97%; Activity (Haemonchus contortus [9]): 91%; Activity (Haemonchus contortus [10]): 95%
26 | CC(C#N)(COc1ccc(C#N)cc1C(F)(F)F)NC(=O)c1ccc(C(F)(F)F)cc1 (stereo not given) | 0.1 | 0.1 | Activity [7]: 91%; Activity (Haemonchus contortus [10]): 97%
27 | CC(C#N)(COc1cc(F)c(F)cc1C(F)(F)F)NC(=O)c1ccc(OC(F)(F)F)cc1 (stereo in doubt; 19) | 0.01 | 0.032 | Activity [7]: 73%; Activity [8]: 75%; Activity (Haemonchus contortus [9]): 99%; Activity (Haemonchus contortus [10]): 99%
28 | CC(C#N)(COc1ccccc1Br)NC(=O)c1ccc(OC(F)(F)F)cc1 (stereo not given) | 0.032 | 0.032 | Activity (Haemonchus contortus [2]): 97%; Activity [3]: 99%
29 | CC(C#N)(COc1cc(F)ccc1Cl)NC(=O)c1ccc(OC(F)(F)F)cc1 (stereo not given) | 0.01 | 0.032 | Activity (Haemonchus contortus [5]): 92%; Activity [6]: 79%
30 | CC(C#N)(COc1cccc(F)c1)NC(=O)c1ccc(OC(F)(F)F)cc1 (stereo not given) | 0.32 | 1 | 
31 | C[C@@](C#N)(COc1cc(C#N)ccc1C(F)(F)F)NC(=O)c1ccc(SC(F)(F)F)cc1 | 10 | >10 | 
32 | CC(C#N)(COc1ccc(C(F)(F)F)cc1)NC(=O)c1ccc(C(F)(F)F)cc1 (stereo not given) | >10 | >10 | 
33 | CC(C#N)(COc1ccccc1)NC(=O)c1ccc(C(F)(F)F)cc1 (stereo not given) | >10 | >10 | 
34 | CC(C#N)(COc1ccccc1Cl)NC(=O)c1ccc(C(F)(F)F)cc1 (stereo not given) | 0.032 | 0.032 | Activity (Haemonchus contortus [2]): 88%; Activity [3]: 19%
35 | CC(C#N)(COc1cc(F)c(F)cc1C(F)(F)F)NC(=O)c1ccc(OC(F)(F)F)cc1 (single isomer, unassigned; (+)) | 1 | 3.2 | 
36 | CC(C#N)(COc1cc(Cl)ccc1Cl)NC(=O)c1ccc(OC(F)(F)F)cc1 (stereo not given) | 0.01 | 0.032 | Activity (Haemonchus contortus [5]): 68%; Activity [6]: 89%
37 | CC(C#N)(COc1ccccc1Cl)NC(=O)c1ccccc1C(F)(F)F (stereo not given) | >10 | >10 | 
38 | CC(C#N)(COc1cc(C#N)ccc1C(F)(F)F)NC(=O)c1ccc(C(F)(F)F)cc1 (stereo not given) | 0.032 | 0.1 | Activity [7]: 87%; Activity [8]: 72%; Activity (Haemonchus contortus [9]): 90%; Activity (Haemonchus contortus [10]): 97%
39 | CC(C#N)(COc1ccc(Cl)cc1Cl)NC(=O)c1ccc(OC(F)(F)F)cc1 (stereo not given) | 0.1 | 0.1 | Activity (Haemonchus contortus [2]): 94%; Activity [3]: 100%
40 | CCc1ccccc1OCC(C)(C#N)NC(=O)c1ccc(OC(F)(F)F)cc1 (stereo not given) | 0.32 | 0.32 | 
41 | CC(C#N)(COc1ccccc1Cl)NC(=O)c1ccc(C(F)(F)F)cc1F (stereo not given) | 0.32 | 0.32 | 
42 | CC(C#N)(COc1cc(F)c(F)cc1C(F)(F)F)NC(=O)c1ccc(C(F)(F)F)cc1 (stereo not given) | 0.032 | 0.032 | Activity [7]: 91%; Activity [8]: 90%; Activity (Haemonchus contortus [9]): 94%; Activity (Haemonchus contortus [10]): 89%
